# Source: ChEMBL document CHEMBL1629527, “In vitro antifungal activities of bis(alkylpyridinium)alkane compounds against pathogenic yeasts and molds” (Antimicrob Agents Chemother, 2010)
# Assays:
# [1] = tested on: Rhizopus arrhizus; test: Antifungal activity against Rhizopus oryzae 05-203111 after 48 to 72 hrs; format: functional
# Summary of the method: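 After the broth microdilution MIC read, suspension from every well without visible growth was plated onto Sabouraud dextrose agar and incubated at 35°C, up to 7 days for molds. MFC was taken as the lowest drug concentration with no colonies.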
# [2] = tested on: Aspergillus fumigatus; test: Antifungal activity against Aspergillus fumigatus 05-203114 after 48 to 72 hrs; format: functional
# Summary of the method: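 CLSI M38-A2 broth microdilution for molds in RPMI 1640 with L-glutamine and no bicarbonate, buffered with 0.165 M MOPS to pH 7.0. Compounds were dissolved in water and tested at 0.175–87.5 μM final, 35°C, up to 7 days. MIC was read visually as 100% inhibition versus growth control. For MFC, clear wells were plated on SDA and the lowest concentration with no colonies taken. Each isolate was run in duplicate, two independent experiments.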
# [3] = tested on: Exophiala spinifera; test: Antifungal activity against Exophiala spinifera 03-200803 after 24 to 72 hrs by broth microdilution method; format: functional
# Summary of the method: (§1)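 Mold isolates subcultured on potato dextrose agar, then tested by CLSI M38-A2 broth microdilution in RPMI 1640 (L-glutamine, no bicarbonate) buffered to pH 7.0 with 0.165 M MOPS. Compounds were dissolved in water and tested at a final 0.175–87.5 μM. Plates were incubated at 35°C. MIC was read visually as the lowest concentration giving 100% inhibition versus the growth control. Each isolate was run in duplicate in two independent experiments.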
# [4] = tested on: Fusarium solani; test: Antifungal activity against Fusarium solani 04-203102 after 24 to 72 hrs by broth microdilution method; format: functional; summary of the method: as §1
# [5] = Antifungal activity against Paecilomyces lilacinus 05-200601 after 24 to 72 hrs by broth microdilution method; format: functional; settings: Purpureocillium lilacinum; summary of the method: as §1
# [6] = tested on: Rhizopus arrhizus; test: Antifungal activity against Rhizopus oryzae 05-203111 after 24 to 72 hrs by broth microdilution method; format: functional; summary of the method: as §1
# [7] = tested on: Pichia kudriavzevii; test: Antifungal activity against Candida krusei 04-202328 after 48 to 72 hrs; format: functional
# Summary of the method: (§2)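 CLSI M27-A3 broth microdilution for yeasts in RPMI 1640 with L-glutamine and no bicarbonate, buffered with 0.165 M MOPS to pH 7.0. Compounds were dissolved in water and tested at 0.175–87.5 μM final, 35°C. MIC was read visually at 24–72 h as 100% inhibition versus growth control. For MFC, 30 μl from clear wells went onto SDA at 35°C for 48–72 h, reading the lowest concentration without colonies. Duplicates, two independent runs.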
# [8] = tested on: Candida parapsilosis; test: Antifungal activity against Candida parapsilosis ATCC 22019 after 48 to 72 hrs; format: functional; settings: Lodderomyces parapsilosis
# Summary of the method: (§3)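 MFC: after the MIC read, 30-μl aliquots from each well without visible growth were plated onto Sabouraud dextrose agar and incubated at 35°C. Reading was at 48–72 h for yeasts and up to 7 days for molds. MFC was the lowest concentration with no colonies.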
# [9] = tested on: Candida parapsilosis; test: Antifungal activity against Candida parapsilosis 04-202398 after 48 to 72 hrs; format: functional; settings: Lodderomyces parapsilosis; summary of the method: as §2
# [10] = tested on: Aspergillus fumigatus; test: Antifungal activity against Aspergillus fumigatus 05-203114 after 24 to 72 hrs by broth microdilution method; format: functional
# Summary of the method: (§4)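 Broth microdilution MIC per CLSI M27-A3 (yeasts) or M38-A2 (molds). RPMI 1640 with L-glutamine, without bicarbonate, buffered to pH 7.0 with 0.165 M MOPS. Final test range for the compounds was 0.175–87.5 μM. Incubation at 35°C with visual reading at 24–72 h. MIC was the lowest concentration giving 100% inhibition versus the growth control (azoles 50% or 100%, by organism). Each isolate was run in duplicate in two independent experiments.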
# [11] = tested on: Aspergillus flavus; test: Antifungal activity against Aspergillus flavus ATCC 204304 after 24 to 72 hrs by broth microdilution method; format: functional; summary of the method: as §4
# [12] = tested on: Aspergillus flavus; test: Antifungal activity against Aspergillus flavus 05-203758 after 24 to 72 hrs by broth microdilution method; format: functional; summary of the method: as §4
# [13] = tested on: Aspergillus terreus; test: Antifungal activity against Aspergillus terreus 05-202844 after 24 to 72 hrs by broth microdilution method; format: functional; summary of the method: as §4
# [14] = tested on: Lomentospora prolificans; test: Antifungal activity against Scedosporium prolificans 05-203060 after 24 to 72 hrs by broth microdilution method; format: functional; summary of the method: as §1
# [15] = tested on: Scedosporium apiospermum; test: Antifungal activity against Scedosporium apiospermum 05-203100 after 24 to 72 hrs by broth microdilution method; format: functional; summary of the method: as §1
# [16] = tested on: Cunninghamella bertholletiae; test: Antifungal activity against Cunninghamella bertholletiae 99-12187 after 24 to 72 hrs by broth microdilution method; format: functional; summary of the method: as §4
# [17] = tested on: Lichtheimia corymbifera; test: Antifungal activity against Absidia corymbifera 04-200170 after 24 to 72 hrs by broth microdilution method; format: functional; summary of the method: as §4
# [18] = tested on: Aspergillus fumigatus; test: Antifungal activity against Aspergillus fumigatus ATCC 204305 after 24 to 72 hrs by broth microdilution method; format: functional; summary of the method: as §4
# [19] = tested on: Cryptococcus gattii species complex; test: Antifungal activity against Cryptococcus gattii 05-200122 after 24 to 72 hrs by broth microdilution method; format: functional, Cryptococcus bacillisporus; summary of the method: as §4
# [20] = tested on: Cryptococcus neoformans; test: Antifungal activity against Cryptococcus neoformans 05-202523 after 24 to 72 hrs by broth microdilution method; format: functional; summary of the method: as §4
# [21] = tested on: Cryptococcus neoformans; test: Antifungal activity against Cryptococcus neoformans ATCC 90112 after 24 to 72 hrs by broth microdilution method; format: functional; summary of the method: as §4
# [22] = tested on: Candida tropicalis; test: Antifungal activity against Candida tropicalis 04-202361 after 24 to 72 hrs by broth microdilution method; format: functional; summary of the method: as §4
# [23] = tested on: Nakaseomyces glabratus; test: Antifungal activity against Candida glabrata 04-202345 after 24 to 72 hrs by broth microdilution method; format: functional; summary of the method: as §4
# [24] = tested on: Candida parapsilosis; test: Antifungal activity against Candida parapsilosis 04-202398 after 24 to 72 hrs by broth microdilution method; format: functional; settings: Lodderomyces parapsilosis; summary of the method: as §4
# [25] = tested on: Pichia kudriavzevii; test: Antifungal activity against Candida krusei 04-202328 after 24 to 72 hrs by broth microdilution method; format: functional; summary of the method: as §4
# [26] = tested on: Candida parapsilosis; test: Antifungal activity against Candida parapsilosis ATCC 22019 after 24 to 72 hrs by broth microdilution method; format: functional; settings: Lodderomyces parapsilosis; summary of the method: as §4
# [27] = tested on: Pichia kudriavzevii; test: Antifungal activity against Candida krusei ATCC 6258 after 24 to 72 hrs by broth microdilution method; format: functional; summary of the method: as §4
# [28] = tested on: Candida albicans; test: Antifungal activity against Candida albicans ATCC 10231 after 24 to 72 hrs by broth microdilution method; format: functional; summary of the method: as §4
# [29] = tested on: Candida albicans; test: Antifungal activity against Candida albicans ATCC 90028 after 24 to 72 hrs by broth microdilution method; format: functional; summary of the method: as §4
# [30] = Antifungal activity against Exophiala jeanselmei 03-200268 after 24 to 72 hrs by broth microdilution method; format: functional; summary of the method: as §4
# [31] = tested on: Cryptococcus neoformans; test: Antifungal activity against Cryptococcus neoformans 05-202523 after 48 to 72 hrs; format: functional; summary of the method: as §3
# [32] = tested on: Aspergillus terreus; test: Antifungal activity against Aspergillus terreus 05-202844 after 48 to 72 hrs; format: functional; summary of the method: as §3
# [33] = tested on: Candida albicans; test: Antifungal activity against Candida albicans ATCC 90028 after 48 to 72 hrs; format: functional; summary of the method: as §3
# [34] = tested on: Pichia kudriavzevii; test: Antifungal activity against Candida krusei […] after 48 to 72 hrs; format: functional; summary of the method: as §3
# [35] = tested on: Pichia kudriavzevii; test: Antifungal activity against Candida krusei ATCC 9258 after 24 to 72 hrs by broth microdilution method; format: functional; summary of the method: as §4
# [36] = tested on: Nakaseomyces glabratus; test: Antifungal activity against Candida glabrata 04-202345 after 48 to 72 hrs; format: functional; summary of the method: as §3
Structure (SMILES),MFC [1] [µg/mL],MIC [3] [µg/mL],MIC [4] [µg/mL],MIC [5] [µg/mL],MIC [6] [µg/mL],MFC [7] [µg/mL],MFC [8] [µg/mL],MIC [10] [µg/mL],MIC [11] [µg/mL],MIC [12] [µg/mL],MIC [13] [µg/mL],MIC [14] [µg/mL],MIC [15] [µg/mL],MIC [16] [µg/mL],MIC [17] [µg/mL],MIC [18] [µg/mL],MIC [19] [µg/mL],MIC [20] [µg/mL],MIC [21] [µg/mL],MIC [22] [µg/mL],other results
[Cl-].[Cl-].c1ccc(CCCc2cc[n+](CCCCCCCCCCCC[n+]3ccc(CCCc4ccccc4)cc3)cc2)cc1,1.74,1.74,27.9,> 55.8,0.87,27.9,1.74,13.9,55.8,> 55.8,1.74,> 55.8,> 55.8,27.9,> 55.8,27.9,1.74,27.9,1.74,0.87,MFC [2]: 55.8 µg/mL; MFC [9]: > 55.8 µg/mL; MIC [23]: 0.87 µg/mL; MIC [24]: 55.8 µg/mL; MIC [25]: 13.9 µg/mL; MIC [26]: 0.87 µg/mL; MIC [27]: 13.9 µg/mL; MIC [28]: 1.74 µg/mL; MIC [29]: 1.74 µg/mL; MIC [30]: 1.74 µg/mL
CC(C)CCc1cc[n+](CCCCCCCCCCCC[n+]2ccc(CCC(C)C)cc2)cc1.[Cl-].[Cl-],23.7,1.48,47.3,> 47.3,5.9,47.3,2.96,> 47.3,> 47.3,> 47.3,2.96,2.96,11.8,> 47.3,> 47.3,> 47.3,1.48,11.8,2.96,2.96,MFC [31]: 47.3 µg/mL; MFC [32]: 5.9 µg/mL; MFC [33]: 5.9 µg/mL; MFC [34]: 23.7 µg/mL; MIC [23]: 1.48 µg/mL; MIC [24]: > 47.3 µg/mL; MIC [35]: 11.8 µg/mL; MIC [25]: 23.7 µg/mL; MIC [26]: 1.48 µg/mL; MIC [27]: 23.7 µg/mL; MIC [28]: 2.96 µg/mL; MIC [29]: 2.96 µg/mL; MFC [36]: 5.9 µg/mL; MIC [30]: 2.96 µg/mL
